Rows were chosen to be rich in hits. Some 2.6% of all compounds tested hit in one or more screens of this group.
Myeloid diff 2: induction of myeloid progenitor differentiation, primary screen, cell-based, flow cytometry, MLPCN library | AID 624256, 2012 | 360,000 tested, 1% active | ER-HoxA9 myeloid progenitors, lysozyme-GFP differentiation | calls only at 10 µM;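 active = normalized GFP-positive differentiation at or above the plate's own cutoff, the solvent-only control mean plus 3 SD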;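 note: cells exposed to compound for four days before flow analysis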
T cell HTS: modulators of CD8 T cell-vesicle binding, primary screen, mouse 2C CD8+ T cells, flow cytometry. 2C CD8+ T cell-vesicle binding; hits give low values. response (vesicle binding), % at 7 µM. 330,000 tested, 0.068% active;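 active = response, share of CD8 T cells binding vesicles, and their 90th percentile fluorescence all below set limits, cut at about 80% in these data, passing the limit was not always enough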;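 note: values below 100% mean blocked vesicle binding to the CD8+ T cells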
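Read-out – percent CD8+ FL2 mean versus row control · System – murine 2C transgenic CD8+ T lymphocytes · Times – 1.5 h cell–vesicle binding at 37 °C, then 20 min icy labelling · Control set – naked vesicles low, QL9 vesicles with vehicle high · Detection – cytometric PE anti-B7-1 and Alexa647 anti-CD8 signals after 1% paraformaldehyde fixation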
GRK2 aptamer HTS: compounds blocking aptamer binding on GRK2 – biochemical, human GRK2, bead flow cytometry, HTS, primary screen | 330,000 tested, 0.59% active | inhibition of aptamer binding, % at 10 µM | FAM-aptamer displacement from GRK2 | AID 488847, 2010 | Beta-adrenergic receptor kinase 1 (Homo sapiens), P25098;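 active = inhibition of aptamer binding above 40%, roughly 3 SD of noise, on plates passing a quality check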;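 note: median bead fluorescence of bound FAM aptamer so fluorescent compounds give negative values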
Rin1-Abl PPI inh: inhibitors of Rin1-Abl protein binding, primary screen, biochemical, TR-FRET | Tyrosine-protein kinase ABL1 (Homo sapiens) + Ras and Rab interactor 1 (Homo sapiens), … | inhibition, % at 7.35 µM | 360,000 tested, 0.4% active | AID 588664, 2011; in the data active = inhibition above about 5%, passing the limit was not always enough
SKN-1 block: suppressors of acrylamide-induced Pgst-4::GFP reporter in worms, primary screen, SKN-1 inhibitor project, whole organism, uHTS, GFP/RFP fluorescence ratio, strain VP596; C. elegans VP596 Pgst-4::GFP/RFP ratio, 24 h; AID 624304, 2012; 360,000 tested, 0.49% active; inhibition, % at 21.8 µM;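 active = interference check ratio from 0.5 to 1.5 plus GFP to RFP signal ratio inhibition reaching or exceeding a fixed threshold, cut at about 30% in these data, passing the limit was not always enough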
Rce1 inhib: yeast Rce1p protease inhibitors, primary screen, biochemical, fluorescence, cell-free homogeneous; calls only; CAAX prenyl protease 2 (Saccharomyces cerevisiae (strain ATCC 204508 / S288c)), Q03530; 290,000 tested, 0.27% active; yeast membranes, quenched prenylated peptide cleavage fluorescence;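 active = fall in fluorescence gain of 50% or more versus controls, with final raw signal at or below 3038400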;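 note: plate controls were neutral control wells for no effect and wells lacking membranes for full effect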
Rin1-Abl confirm: Rin1-Abl binding inhibitor retest, confirmation, biochemical, TR-FRET | shares compounds with Rin1-Abl PPI inh | purified proteins | 1,300 tested, 49% active | inhibition, % at 7.35 µM; in the data active = inhibition above about 6.5%
GFP quench-1: GFP fluorescence inhibitors and quenchers, artefact control for Rin1-Abl interaction inhibitor project, biochemical; AID 602125, 2011; inhibition, % at 6.75 µM; shares compounds with Rin1-Abl PPI inh; 1,300 tested, 8.5% active; inhibitors/quenchers counterscreen; in the data active = inhibition above about 6.5%;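 note: ABL1-eGFP fusion protein alone without its partner RIN1-SBP; 0% = protein with vehicle and 100% = wells lacking protein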
GFP quench DR: GFP fluorescence inhibitors and quenchers, dose response, artefact control for Rin1-Abl interaction inhibitor project, biochemical; shares compounds with Rin1-Abl PPI inh; GFP fluorescence interference/quenching counterscreen; IC50, µM; 230 tested, under 10 active; AID 602182, 2012;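 note: ABL1-eGFP fusion protein alone without its RIN1 binding partner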
GFP quench-2: GFP fluorescence inhibitors and quenchers, late-stage follow-up, artefact control for Rin1-Abl interaction inhibitor project, biochemical, dose response. IC50, µM. 25 tested, under 10 active. shares compounds with Rin1-Abl PPI inh. AID 602397, 2012. GFP fluorescence quenching counterscreen
Active calls of the source: *; i = inactive; . = no result given. Unless noted, the rule behind the calls is not given here.

SMILES	Myeloid diff 2	T cell HTS	GRK2 aptamer HTS	Rin1-Abl PPI inh	SKN-1 block	Rce1 inhib	Rin1-Abl confirm	GFP quench-1	others
COc1ccc(S(=O)(=O)N(C)C[C@H]2Oc3ccc(NC(=O)C4CC4)cc3C(=O)N([C@H](C)CO)C[C@@H]2C)cc1	i	337	0	19*	-2	.	26*	-1
O=C(N1CCOCC1)N1CCN(S(=O)(=O)c2cccc([N+](=O)[O-])c2)CC1	i	209	1	0	-3	i	.	.
Cc1nc2c(c(C)nn2-c2ccccc2)c(C)c1CCC(=O)Nc1ccc(CN2CCCC2)cc1	i	507	0	-4	0	i	.	.
COc1ccc(OC)c(CN2CCN(S(=O)(=O)c3ccc(NC(C)=O)cc3)CC2)c1	i	308	0	10*	13	i	1	0
COC(=O)C1CCN(C(=O)c2oc3c(Cl)cc(C)cc3c2C)CC1	i	295	0	3	0	i	.	.
COc1ccc(/C=C/C(=O)N2CCN(C)CC2)cc1OC	i	157	2	-5	8	i	.	.
CCN(CC)C(=O)CSc1nc(COc2ccccc2)nc2ccccc12	i	226	0	42*	-1	i	37*	0
O=C(COc1ncnc2c1cnn2-c1ccccc1)Nc1ccc(S(=O)(=O)N2CCCCC2)cc1	i	369	0	8.8*	18	i	6	0
COc1ccc(OC)c(NC(=O)Cc2ccc(NC3=NC4CS(=O)(=O)CC4S3)cc2)c1 (centres undefined)	i	480	2	22*	5	i	27*	-4	GFP quench DR=>67
Nc1nc(NC2CCCC2)cc(=O)[nH]1	i	.	.	18*	10	.	24*	1	GFP quench DR=>68
COc1c(C)cc(C(=O)C2CCCN(C(=O)/C=C/c3ccccn3)C2)cc1C (centres undefined)	i	369	1	-5	-11	i	.	.
Cc1cc(C(=O)Nc2cccc(-c3ccc(N4CCOCC4)nn3)c2)ccc1[N+](=O)[O-]	i	219	0	2	7	i	.	.
COc1cc2c(cc1OC)[C@@H](NC(=O)C(C)C)[C@H](OCc1ccccc1)C2	i	.	0	-4	-6	.	.	.
CC(C)CC(=O)Nc1nnc(SCC(=O)NCC2CCCO2)s1 (centres undefined)	i	267	1	-5	-10	i	.	.
O=C1CC(N2CCN(c3ccc(Cl)cc3)CC2)C(=O)N1c1ccccc1 (centres undefined)	i	253	1	-1	7	i	.	.
Cc1ccc(C)c(N2CCN(C(=O)CCCOc3cc(=O)n(C)c4ccccc34)CC2)c1	i	375	0	0	9	i	.	.
CC1(C2CC2)NC(=O)N(CC(=O)N2CCN(c3cccc(C(F)(F)F)c3)CC2)C1=O (centres undefined)	i	307	3	8.6*	14	.	-2	1
CCCCSc1cc(=O)[nH]c(N)n1	i	857	0	29*	-4	i	21*	-2	GFP quench DR=>68
NC(=O)c1ccc(Nc2ccc([N+](=O)[O-])cc2[N+](=O)[O-])cc1	i	298	5	-3	-5	i	.	.
O=C(Cc1ccc(NC(=O)C2CCN(C(=O)C3CCCC3)CC2)cc1)Nc1ccc(C(=O)N2CCOCC2)cc1	i	.	.	67*	-8	.	70*	-1	GFP quench DR=>68;GFP quench-2=>68
COc1ccc(Br)cc1C(=O)Nc1ccccc1N1CCCC1	i	623	0	6.6*	13	.	-2	1
O=C(O)CSc1nnc(-c2cccc(S(=O)(=O)N3CCOCC3)c2)n1-c1cccc(Cl)c1	i	601	0	-1	-1	i	.	.
CC1=NN(c2ccccc2)C(=O)/C1=C/c1cccc(C)c1	i	188	0	9.4*	-6	i	1	2
CCCCC(=O)N(C)c1c(CC)nc2c(OCCC)cccn12	i	.	.	-2	15	.	.	.
COc1cccc(N(CC(=O)NCC2CCCO2)C(=O)CNS(=O)(=O)c2ccccc2)c1 (centres undefined)	i	524	2	9.8*	-9	i	-1	-1
SMILES	Myeloid diff 2	T cell HTS	GRK2 aptamer HTS	Rin1-Abl PPI inh	SKN-1 block	Rce1 inhib	Rin1-Abl confirm	GFP quench-1	others
O=C(NN=Cc1ccc2c(c1)CCN2)c1cccs1	i	.	.	-3	28	.	.	.
O=S(=O)(c1ccc(Cl)cc1)N1CCC2(CC1)OCCO2	i	0	1	12*	-13	i	0	-2
CC(C)C(=O)N1C2CCC1CC(O)(c1ccc(F)cc1)C2 (centres undefined)	i	562	23	7.0*	-3	i	1	1
Cc1ccc([C@H]2N[C@]3(CCCN(Cc4ccc(C(F)(F)F)cc4)C3=O)[C@H]3C(=O)N(Cc4ccccc4)C(=O)[C@@H]23)cc1	i	.	.	-1	3	.	.	.
CCOC(=O)N1CCN(CCC(=O)Nc2ccc(Br)c(C)c2)CC1	i	310	0	8.9*	-5	i	11*	2
CCC(CC)CN1CCC(CN2C(=O)C(=O)NC[C@@H]2CC(C)C)CC1	i	.	.	19*	2	.	14*	-2

Screening results: PubChem, several laboratories
